Laboratory results taken from ChEMBL document CHEMBL1649116, “Chloroquine is grossly overdosed and overused but well tolerated in Guinea-bissau” (Antimicrob Agents Chemother, 2009).

Tests used:
Homo sapiens [1] = species: Homo sapiens; assay: Toxicity in malaria patient assessed as vomiting on day 1 after treatment at quartile 1 of compound concentration; format: organism-based; details: in vivo
Procedure, shortened: (§1)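 Mothers or guardians were questioned at each follow-up visit about the child's symptoms and drug intake. Children were grouped into quartiles by whole-blood chloroquine concentration 1 day after the end of treatment. Symptom frequency is given as n/N (%), and vomiting duration in days. Trend across quartiles was tested with the nonparametric test for trend.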

Homo sapiens [2] = species: Homo sapiens; assay: Toxicity in malaria patient assessed as diarrhea on day 1 after treatment at quartile 2 of compound concentration; format: organism-based; details: in vivo; procedure, shortened: as §1
Homo sapiens [3] = species: Homo sapiens; assay: Toxicity in malaria patient assessed as diarrhea on day 1 after treatment at quartile 1 of compound concentration; format: organism-based; details: in vivo; procedure, shortened: as §1
Homo sapiens [4] = species: Homo sapiens; assay: Toxicity in malaria patient assessed as vomiting on day 1 after treatment at quartile 4 of compound concentration; format: organism-based; details: in vivo; procedure, shortened: as §1
Homo sapiens [5] = species: Homo sapiens; assay: Toxicity in malaria patient assessed as vomiting on day 1 after treatment at quartile 2 of compound concentration; format: organism-based; details: in vivo; procedure, shortened: as §1
Homo sapiens [6] = species: Homo sapiens; assay: Toxicity in malaria patient assessed as diarrhea on day 1 after treatment at quartile 4 of compound concentration; format: organism-based; details: in vivo; procedure, shortened: as §1
Homo sapiens [7] = species: Homo sapiens; assay: Toxicity in malaria patient assessed as duration of vomiting at quartile 2 of compound concentration; format: organism-based; details: in vivo; procedure, shortened: as §1
Homo sapiens [8] = species: Homo sapiens; assay: Toxicity in malaria patient assessed as duration of vomiting at quartile 1 of compound concentration; format: organism-based; details: in vivo; procedure, shortened: as §1
[9] = Drug level in malaria patient whole blood on day 14; format: ADME, tissue-based; details: human, read-out: Drug uptake
Procedure, shortened: (§2)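 Observational study of 102 children in Guinea-Bissau given chloroquine unsupervised under routine prescribing, usually split into two to three daily doses of 6.6 mg kg−1. Whole blood was drawn 1, 4 and 14 days after the last reported dose for chloroquine and desethylchloroquine analysis. Values are medians with interquartile range, in nM.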

[10] = Volume of distribution in malaria patient; format: ADME, organism-based; details: human, in vivo
[11] = Drug level in malaria patient whole blood on day 1; format: ADME, tissue-based; details: human, read-out: Drug uptake; procedure, shortened: as §2
Homo sapiens [12] = species: Homo sapiens; assay: Toxicity in malaria patient assessed as duration of vomiting at quartile 4 of compound concentration; format: organism-based; details: in vivo; procedure, shortened: as §1
[13] = Drug level in malaria patient whole blood on day 4; format: ADME, tissue-based; details: human, read-out: Drug uptake; procedure, shortened: as §2
[14] = Plasma protein binding in healthy human; format: ADME, cell-free; details: read-out: PPB
Homo sapiens [15] = species: Homo sapiens; assay: Toxicity in malaria patient assessed as diarrhea on day 1 after treatment at quartile 3 of compound concentration; format: organism-based; details: in vivo; procedure, shortened: as §1
Homo sapiens [16] = species: Homo sapiens; assay: Toxicity in malaria patient assessed as vomiting on day 1 after treatment at quartile 3 of compound concentration; format: organism-based; details: in vivo; procedure, shortened: as §1
Homo sapiens [17] = species: Homo sapiens; assay: Toxicity in malaria patient assessed as duration of vomiting at quartile 3 of compound concentration; format: organism-based; details: in vivo; procedure, shortened: as §1
[18] = Drug level in malaria patient whole blood assessed as desethychloroquine level on day 4; format: ADME, tissue-based; details: human, read-out: Drug uptake; procedure, shortened: as §2
[19] = Drug level in malaria patient whole blood assessed as desethychloroquine level on day 1; format: ADME, tissue-based; details: human, read-out: Drug uptake; procedure, shortened: as §2
[20] = Drug level in malaria patient whole blood assessed as desethychloroquine level on day 14; format: ADME, tissue-based; details: human, read-out: Drug uptake; procedure, shortened: as §2

concentration [9] | Vd [10] | concentration [11] | concentration [13] | fraction unbound [14] | concentration [18] | concentration [19] | concentration [20] | Structure (SMILES) | Activity (Homo sapiens [1]) | Activity (Homo sapiens [2]) | Activity (Homo sapiens [3]) | Activity (Homo sapiens [4]) | Activity (Homo sapiens [5]) | Activity (Homo sapiens [6]) | Time (Homo sapiens [7]) | Time (Homo sapiens [8]) | Time (Homo sapiens [12]) | Activity (Homo sapiens [15]) | Activity (Homo sapiens [16]) | Time (Homo sapiens [17])
204 nM | > 100 L/kg | 894 nM | 626 nM | 0.5 |  |  |  | CCN(CC)CCCC(C)Nc1ccnc2cc(Cl)ccc12 (stereo not given) [CHLOROQUINE] | 25% | 64% | 42% | 8% | 24% | 21% | 1.1 days | 1.4 days | 0.5 days | 33% | 14% | 0.5 days
 |  |  |  |  | 446 nM | 638 nM | 181 nM | CCNCCCC(C)Nc1ccnc2cc(Cl)ccc12 (stereo not given) [DESETHYLCHLOROQUINE] |  |  |  |  |  |  |  |  |  |  |  | 
